Converted amounts (≈) assume the structure as drawn. The source made the active and inactive calls. The rule behind the calls is not given here.
Key:
[1] = tested on: Klebsiella pneumoniae; experiment: Antibacterial activity against Klebsiella pneumoniae assessed as growth inhibition at 0.01 mg/uL after 18 hrs by agar diffusion method; type: functional, organism-based
In short: (§1)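 Single-concentration agar diffusion screen: 6 μL aliquots of ethanolic solutions of pure compounds (0.01 mg/μL) deposited on solidified agar; inhibition zone diameter measured after 18 h incubation at 37 °C.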

[2] = tested on: Escherichia coli; experiment: Antibacterial activity against Escherichia coli assessed as growth inhibition at 0.01 mg/uL after 18 hrs by agar diffusion method; type: functional, organism-based; in short: as §1
[3] = tested on: Staphylococcus aureus; experiment: Antibacterial activity against Staphylococcus aureus assessed as growth inhibition after 18 hrs by agar diffusion method; type: functional
In short: (§2)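 MIC by agar diffusion: ethanolic solutions, starting at a maximum of 0.01 mg/μL with successive 2-fold dilutions; 6 μL aliquots deposited on solidified agar; inhibition zone diameter read after 18 h incubation at 37 °C. Cefotaxime positive control, EtOH negative control.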

[4] = tested on: Bacillus subtilis; experiment: Antibacterial activity against Bacillus subtilis assessed as growth inhibition after 18 hrs by agar diffusion method; type: functional; in short: as §2

Structure (SMILES)	growth inhibition (GI) [1]	growth inhibition (GI) [2]	MIC [3] [µg/mL]	MIC [4] [µg/mL]
CC1=CC[C@H]2C(C)(C)CCC[C@]2(C)[C@H]1CC[C@H](C)CC(=O)O	inactive	inactive	780 (≈ 2.54 mM)	150 (≈ 0.489 mM)
CC1=CC[C@H]2C(C)(C)CCC[C@]2(C)[C@H]1CC/C(C)=C\C(=O)O	inactive	inactive	10000 (≈ 32.8 mM)	1000 (≈ 3.28 mM)
CO/N=C(\C(=O)N[C@@H]1C(=O)N2C(C(=O)O)=C(COC(C)=O)CS[C@H]12)c1csc(N)n1 [CEFOTAXIME]	–	–	130 (≈ 0.285 mM)	12500 (≈ 27.4 mM)
C[C@H](CC[C@@H]1[C@@]2(C)CCCC(C)(C)[C@@H]2CC[C@@]1(C)O)CC(=O)O	inactive	inactive	2340 (≈ 7.21 mM)	1560 (≈ 4.81 mM)
